Test results from ChEMBL document CHEMBL1153598, “Syntheses of low-hemolytic antimicrobial gratisin peptides” (Bioorg Med Chem Lett, 2009).
Converted amounts (≈) assume the structure as drawn. Non-standard residues stand in square brackets, D forms with d. Residues, ends and D or L forms follow the SMILES beside them. Orn = NCCC[C@H](N)C(=O)O

Columns and labels:
Bacillus subtilis = assay: Antibiotic activity against Bacillus subtilis NBRC 3513 by microplate dilution assay; assay type: functional
Method in brief: (§1)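 Minimum inhibitory concentration determined by microplate dilution, inoculum 10⁶ organisms per ml. Strains tested: Bacillus subtilis NBRC 3513, Bacillus megaterium ATCC 19213, Staphylococcus epidermidis NBRC 12933, Staphylococcus aureus NBRC 12732, Pseudomonas aeruginosa NBRC 3080, Escherichia coli NBRC 12734. MIC reported in µg/mL.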

Priestia megaterium = assay: Antibiotic activity against Bacillus megaterium ATCC 19213 by microplate dilution assay; assay type: functional; method in brief: as §1
[1] = system: Staphylococcus epidermidis; assay: Antibiotic activity against Staphylococcus epidermidis NBRC 12933 by microplate dilution assay; assay type: functional; method in brief: as §1
Staphylococcus aureus = assay: Antibiotic activity against Staphylococcus aureus NBRC 12732 by microplate dilution assay; assay type: functional; method in brief: as §1
Pseudomonas aeruginosa = assay: Antibiotic activity against Pseudomonas aeruginosa NBRC 3080 by microplate dilution assay; assay type: functional; method in brief: as §1
Escherichia coli = assay: Antibiotic activity against Escherichia coli NBRC 12734 by microplate dilution assay; assay type: functional; method in brief: as §1
[2] = Cytotoxicity against human red blood cells assessed as hemolysis after 30 mins; assay type: cell-based; conditions: erythrocyte, 0.5 h

MIC (Bacillus subtilis) [µg/mL]	MIC (Priestia megaterium) [µg/mL]	MIC [1] [µg/mL]	MIC (Staphylococcus aureus) [µg/mL]	MIC (Pseudomonas aeruginosa) [µg/mL]	MIC (Escherichia coli) [µg/mL]	SMILES	Activity [2]
6.25 (≈ 4.47 µM)	6.25 (≈ 4.47 µM)	6.25 (≈ 4.47 µM)	6.25 (≈ 4.47 µM)	12.5 (≈ 8.94 µM)	25 (≈ 17.9 µM)	CC(C)C[C@@H]1NC(=O)[C@H](CCCN)NC(=O)[C@H](C(C)C)NC(=O)[C@@H](CCCCN)NC(=O)[C@@H]2CCCN2C(=O)[C@@H](Cc2ccccc2)NC(=O)[C@H](CC(C)C)NC(=O)[C@H](CCCN)NC(=O)[C@H](C(C)C)NC(=O)[C@@H](CCCCN)NC(=O)[C@@H]2CCCN2C(=O)[C@@H](Cc2ccccc2)NC1=O	Dose-dependent effect
12.5 (≈ 9.74 µM)	12.5 (≈ 9.74 µM)	25 (≈ 19.5 µM)	12.5 (≈ 9.74 µM)	> 100	> 100	CC(C)C[C@@H]1NC(=O)[C@H](CCCN)NC(=O)[C@H](C(C)C)NC(=O)[C@@H](C)NC(=O)[C@@H]2CCCN2C(=O)[C@@H](Cc2ccccc2)NC(=O)[C@H](CC(C)C)NC(=O)[C@H](CCCN)NC(=O)[C@H](C(C)C)NC(=O)[C@@H](C)NC(=O)[C@@H]2CCCN2C(=O)[C@@H](Cc2ccccc2)NC1=O (cyclo(L[dF]P[dA]V[Orn]L[dF]P[dA]V[Orn]))	Dose-dependent effect
100 (≈ 79.6 µM)	100 (≈ 79.6 µM)	> 100	100 (≈ 79.6 µM)	> 100	> 100	CC(C)C[C@@H]1NC(=O)[C@H](CCCN)NC(=O)[C@H](C(C)C)NC(=O)CNC(=O)[C@@H]2CCCN2C(=O)[C@@H](Cc2ccccc2)NC(=O)[C@H](CC(C)C)NC(=O)[C@H](CCCN)NC(=O)[C@H](C(C)C)NC(=O)CNC(=O)[C@@H]2CCCN2C(=O)[C@@H](Cc2ccccc2)NC1=O	Dose-dependent effect
						CC(C)C[C@@H]1NC(=O)[C@H](CCCN)NC(=O)[C@H](C(C)C)NC(=O)[C@@H]([C@H](C)O)NC(=O)[C@@H]2CCCN2C(=O)[C@@H](Cc2ccccc2)NC(=O)[C@H](CC(C)C)NC(=O)[C@H](CCCN)NC(=O)[C@H](C(C)C)NC(=O)[C@@H]([C@H](C)O)NC(=O)[C@@H]2CCCN2C(=O)[C@@H](Cc2ccccc2)NC1=O [listing 1 of 2 here]	Dose-dependent effect
6.25 (≈ 4.67 µM)	6.25 (≈ 4.67 µM)	12.5 (≈ 9.33 µM)	12.5 (≈ 9.33 µM)	> 100	> 100	CC(C)C[C@@H]1NC(=O)[C@H](CCCN)NC(=O)[C@H](C(C)C)NC(=O)[C@@H](C(C)C)NC(=O)[C@@H]2CCCN2C(=O)[C@@H](Cc2ccccc2)NC(=O)[C@H](CC(C)C)NC(=O)[C@H](CCCN)NC(=O)[C@H](C(C)C)NC(=O)[C@@H](C(C)C)NC(=O)[C@@H]2CCCN2C(=O)[C@@H](Cc2ccccc2)NC1=O	Dose-dependent effect
100 (≈ 74.4 µM)	100 (≈ 74.4 µM)	100 (≈ 74.4 µM)	50 (≈ 37.2 µM)	> 100	> 100	CC(C)C[C@@H]1NC(=O)[C@H](CCCN)NC(=O)[C@H](C(C)C)NC(=O)[C@@H]([C@H](C)O)NC(=O)[C@@H]2CCCN2C(=O)[C@@H](Cc2ccccc2)NC(=O)[C@H](CC(C)C)NC(=O)[C@H](CCCN)NC(=O)[C@H](C(C)C)NC(=O)[C@@H]([C@H](C)O)NC(=O)[C@@H]2CCCN2C(=O)[C@@H](Cc2ccccc2)NC1=O [listing 2 of 2 here]	
6.25 (≈ 4.56 µM)	6.25 (≈ 4.56 µM)	6.25 (≈ 4.56 µM)	6.25 (≈ 4.56 µM)	25 (≈ 18.3 µM)	25 (≈ 18.3 µM)	CC(C)C[C@@H]1NC(=O)[C@H](CCCN)NC(=O)[C@H](C(C)C)NC(=O)[C@@H](CCCN)NC(=O)[C@@H]2CCCN2C(=O)[C@@H](Cc2ccccc2)NC(=O)[C@H](CC(C)C)NC(=O)[C@H](CCCN)NC(=O)[C@H](C(C)C)NC(=O)[C@@H](CCCN)NC(=O)[C@@H]2CCCN2C(=O)[C@@H](Cc2ccccc2)NC1=O	Dose-dependent effect
> 100	> 100	> 100	100 (≈ 76 µM)	> 100	> 100	CC(C)C[C@@H]1NC(=O)[C@H](CCCN)NC(=O)[C@H](C(C)C)NC(=O)[C@@H](CO)NC(=O)[C@@H]2CCCN2C(=O)[C@@H](Cc2ccccc2)NC(=O)[C@H](CC(C)C)NC(=O)[C@H](CCCN)NC(=O)[C@H](C(C)C)NC(=O)[C@@H](CO)NC(=O)[C@@H]2CCCN2C(=O)[C@@H](Cc2ccccc2)NC1=O	Dose-dependent effect
12.5 (≈ 9.33 µM)	12.5 (≈ 9.33 µM)	25 (≈ 18.7 µM)	12.5 (≈ 9.33 µM)	> 100	> 100	CCC[C@H]1NC(=O)[C@@H]2CCCN2C(=O)[C@@H](Cc2ccccc2)NC(=O)[C@H](CC(C)C)NC(=O)[C@H](CCCN)NC(=O)[C@H](C(C)C)NC(=O)[C@@H](CCC)NC(=O)[C@@H]2CCCN2C(=O)[C@@H](Cc2ccccc2)NC(=O)[C@H](CC(C)C)NC(=O)[C@H](CCCN)NC(=O)[C@H](C(C)C)NC1=O	Dose-dependent effect
